The test system of series [1] is chorio-allantoic membrane of fertilized hen's eggs. Kind of series: Hen's egg chorio-allantoic membrane. The conditions noted are these: for irritation score (IS): 30 µL applied, observed 300 s; for irritation category: from IS. Summed up: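 Fertilized hen's eggs (7–10 days) incubated at 37.5 ± 0.5 °C and 62.5 ± 7.5% humidity with rotation. Shell over the air cell opened, membrane moistened with saline and removed. 30 µL sample applied to the CAM. First hemorrhage, vascular lysis and coagulation timed over 300 s; IS = [(301−h)×5]/300 + [(301−l)×7]/300 + [(301−c)×9]/300. CAM also imaged at 0, 5 and 60 min. Controls: 1% w/v SLS and normal saline.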

The subject of series [2] is human skin. Conditions: daily application under occlusive patch, human volunteers; cited from earlier work.
The nature of series [3]: Cytotoxicity by MTT assay in Hs68 cells. It is filed as cell-based. The conditions noted are these: human, Hs68 cells (foreskin fibroblasts). Summed up: (§1)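 Thawed cells grown in DMEM with 10% v/v fetal calf serum, 1 mM L-glutamine, penicillin and streptomycin at 37 °C, 5% CO2. Seeded at 3 × 10^5 (HaCaT) or 3.5 × 10^5 (Hs68) cells/well for 24 h. Treated with oil at 0–100 µg/mL for 48 h. MTT (5 mg/mL solution) added for 4 h; formazan dissolved in DMSO; A578 and A630.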
(In general: Tetrazolium assays rely on reduction of a dye to a coloured formazan, in cell work by metabolically active cells.)

Series [4] is described as follows: Cytotoxicity by MTT assay in HaCaT cells. The series is classed as cell-based. The conditions noted are these: human, HaCaT cells (immortalized epidermal keratinocytes). Summed up: as §1
The test system of series [5] is rabbit skin. Conditions: rabbits, ref Acid (1987) [48], cited from earlier work.

Each structure is given as a SMILES string. In brackets after ≈: the same amount, converted by molar mass.

Consider `CCCCCCCCCCCCOS(=O)(=O)[O-].[Na+]` [SLS, sodium lauryl sulphate], for which, in series [1], the “irritation score (IS)” value amounted to 12.5 ± 0.3 and the irritation category result is recorded as “severe irritation”.
As to `CCCCC/C=C\C/C=C\CCCCCCCC(=O)O` [linoleic acid], in series [2], the “irritation of human skin” value was “found to produce irritation”. Besides, in series [3], the IC20 at 48 h is above 100 µg/mL and the viability at 48 h, 100 µg/mL is above 90%. In series [4], this molecule gave a concentration for an effect of 20% (IC20) at 48 h of 100 µg/mL (≈ 357 µM) and a viability at 48 h, 100 µg/mL of 73.8 ± 5.8%. Moreover, in series [1], the “irritation score (IS)” value is recorded as 0.0 ± 0.0 and the irritation category result was “no irritant effect”.
As to `CCCCCCCC/C=C\CCCCCCCC(=O)O` [oleic acid], the “irritation of human skin” value in series [2] is “not found to be irritating”. In addition, in series [3], the IC20 at 48 h is above 100 µg/mL and the viability at 48 h, 100 µg/mL is above 90%. In series [4], this molecule displayed an IC20 at 48 h of 100 µg/mL (≈ 354 µM) and a viability at 48 h, 100 µg/mL of 82.2 ± 6.1%. Further, in series [1], the “irritation score (IS)” value stood at 0.0 ± 0.0 and the irritation category entry is listed as “no irritant effect”. Further, the “primary irritation index (PII)” value in series [5] (single insult occlusive patch test) is 0.5. Moreover, the erythema entry in series [5] (oleic acid after 24 h, palmitic acid after 2–24 h) was “moderate erythema”.
`CCCCCCCCCCCCCCCC(=O)O` [palmitic acid]: the “irritation of human skin” value in series [2] is “not found to be irritating”. For the same molecule, in series [3], the IC20 at 48 h was above 100 µg/mL and the viability at 48 h, 100 µg/mL was above 90%. In series [4], this molecule registered an IC20 at 48 h of 100 µg/mL (≈ 390 µM) and a viability at 48 h, 100 µg/mL of 75.9 ± 3.5%. In series [1], the “irritation score (IS)” value was found to be 0.0 ± 0.0 and the irritation category entry is “no irritant effect”. The “irritation signs on CAM after 60 min of exposure” value in series [1] (60 min) is on record as “vascular lysis was detected”.

The IC20 is the concentration needed for an effect of 20%. Low values mean greater potency, high ones weaker potency. The viability is a read-out of living cells in per cent, often relative to untreated cells. Read a high viability as better survival.
